Measurements of several laboratories.
Each line is one published result; the experiments were not run side by side.
Target: Casein kinase I isoform gamma-2 (CSNK1G2, Homo sapiens, UniProt P78368)

C1=C/COCc2cc(ccc2OCCN2CCCC2)Nc2nccc(n2)-c2cccc(c2)COC/1  remaining signal (cell-free assay; 0.1 µM): 92%
Cc1cc(O)c(-c2ccc([C@@H](C)CN(C)C)cc2)c2c1[nH]c(=O)c1sccc12  inhibition (enzyme activity; inhibitor; 0.1 µM): -6.66%
C#Cc1cnc(Nc2ccnc(CO)c2)nc1Nc1ccccc1S(C)(=O)=NC#N (stereo not drawn)  remaining signal (cell-free assay; 1 µM): 65%
CC#CC(=O)N1CCC[C@H]1c1nc(-c2ccc(C(=O)Nc3ccccn3)cc2)c2c(N)nccn12  inhibition (enzyme activity; inhibitor; 1 µM): 9%
C[C@H]1CC[C@H](n2c3cnccc3c3cnc(Nc4ccc5c(n4)CCN(C(=O)CO)C5)nc32)CC1  remaining signal (cell-free assay; 1 µM): 98%
CO[C@@H]1[C@H](N(C)C(=O)c2ccccc2)C[C@H]2O[C@]1(C)n1c3ccccc3c3c4c(c5c6ccccc6n2c5c31)C(=O)NC4  inhibition (enzyme activity; inhibitor; 1 µM): 4%
N#Cc1ccc(NC(=O)Nc2ccccc2)cc1  remaining binding (cell-free assay; competition with immobilised ligand; 25 µM): 100%
N#Cc1ccc2nc(Nc3ccc(N4CCOCC4)c(Cl)c3)[nH]c2c1  ΔTm (thermal stability; DSF; 30 µM): 3.6 °C
COc1ccc2oc(-c3ccc4nc(N)oc4c3)c/c(=N\c3ccccc3NC(=O)CCN)c2c1  remaining binding (binding; 1 µM): 95%
CCCCC(=O)Nc1ccc(-c2ccc3ncn(CCC)c(=O)c3c2)cn1  remaining binding (binding; competition with immobilised ligand; 0.5 µM): 91%
CC(C)S(=O)(=O)c1ccc2nccc(Nc3ccc4sc(C5CCCC5)nc4c3)c2c1  activity vs control (enzyme activity; inhibitor; 1 µM): 100%
CN1CCN(C(=O)c2ccc(NC(=O)Nc3ccc(N(C)c4ccnc(Nc5ccc(CS(C)(=O)=O)cc5)n4)cc3)cc2)CC1  remaining binding (binding; 1 µM): 100%
